Bioassay records as filed in PubChem.
An excerpt weighted towards active compounds, which were near 2.1% of everything screened.
F508del corr: CFTR F508del correction in bronchial cells. CFBE cells, YFP halide quenching; stimulated with forskolin plus potentiator P3; % fluorescence drop versus neutral controls. activity (quench increase), % at 7.58 µM. 350,000 compounds, 0.36% hits;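 active = mean added fluorescence quench of at least 8% versus neutral control, with both replicates also reaching 8%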;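 also: cells transiently co-express mutant CFTR-F508del with the halide-sensitive YFP; corrector assay measuring rescue of mutant channel to the surface after 24 h compound exposure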
SMARCA2 activ: activators of SMARCA2 function. MG213 cells, MMTV-luciferase reporter, dexamethasone, overnight. activation, % at 9.1 µM. 370,000 compounds, 1% hits. AID 652017; in the data active = activation above about 7.8%;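 also: 0% = vehicle wells and 100% = reference activator wells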
MC4R antag cAMP: antagonists of human melanocortin 4 receptor (MC4R). inhibition, % at 6.5 µM. MC4R-expressing cells, MTII-stimulated cAMP, LANCE TR-FRET. P32245. 360,000 compounds, 0.48% hits;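 active = inhibition above its plate's cutoff, the mean of tested wells on that plate plus 3 SD, cut at about 29% in these data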;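 also: 0% = Melanotan II alone and 100% = Melanotan II plus saturating MCL0020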
Target sequence (P32245 whole entry, looked up): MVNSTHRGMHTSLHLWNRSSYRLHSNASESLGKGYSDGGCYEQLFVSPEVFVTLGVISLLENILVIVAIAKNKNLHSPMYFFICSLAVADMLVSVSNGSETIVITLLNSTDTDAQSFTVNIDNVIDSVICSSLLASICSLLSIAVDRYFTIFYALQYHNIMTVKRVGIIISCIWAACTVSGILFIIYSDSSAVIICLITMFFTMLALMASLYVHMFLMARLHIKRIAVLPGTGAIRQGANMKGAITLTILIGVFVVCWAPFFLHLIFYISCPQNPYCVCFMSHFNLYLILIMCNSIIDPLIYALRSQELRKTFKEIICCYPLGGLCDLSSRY
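System – human MC4R-expressing U2OS cells · Also added – Melanotan II · Dosing – one concentration, 6.5 µM nominal · Timing – 30-min compound, 1-h challenge, 1-h detection, room temperature · Measured by – Eu-cAMP/anti-cAMP TR-FRET, emission 671 nm · Replicates – singlicate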
MC4R ag barr: activates human MC4R beta-arrestin recruitment; P32245; U2OS MC4R beta-arrestin complementation, luminescence; percent of melanotan II response, DMSO zero; activation, % at 8.9 µM; 360,000 compounds, 0.98% hits; AID 540308;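 active = activation above a per-plate cutoff, the mean activation of sample wells on that plate plus 3 SD, cut at about 8% in these data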
An asterisk follows results filed as active.

Screening COc1ccc(OC)c(Nc2nc(N)nc(CCl)n2)c1 returned F508del corr -8.3, SMARCA2 activ -9.3, MC4R antag cAMP 10.1 and MC4R ag barr 9.2*.
Screening O=C(C[C@H]1CC[C@H](NC(=O)c2ccncc2)[C@@H](CO)O1)NCC1CCCCC1 returned F508del corr -0.6.
Screening CCN(C(=O)COc1ccc2ccc(=O)oc2c1)C1CCCCC1 returned F508del corr 17.6*, SMARCA2 activ 0.1, MC4R antag cAMP 8.4 and MC4R ag barr -0.2.
Screening CCCNC(=O)N1CC2(C1)[C@H](c1ccccc1)[C@H](CO)N2Cc1ccccn1 returned F508del corr -0.6.
COc1ccc(OCC(=O)N/N=C/C=C/c2ccccc2)cc1 was read as F508del corr 9.0*, SMARCA2 activ 1.0, MC4R antag cAMP 0.4 and MC4R ag barr 1.8.
Screening COc1ccc(-c2ccc3c(c2)[C@H]2[C@H](CCN2S(=O)(=O)c2ccc(OC)cc2)[C@@H](CO)N3)cc1 returned F508del corr 20.2*.
Screening O=C(c1cccc(C(F)(F)F)c1)N1CCc2c([nH]c3ccccc23)C1C(F)(F)F (configuration not stated) returned F508del corr -3.2, SMARCA2 activ -2.4, MC4R antag cAMP 9.5 and MC4R ag barr 8.8*.
`CC(C)N=C(N)N=C(N)Nc1ccc(Cl)cc1` gave F508del corr -1.6, SMARCA2 activ -5.5, MC4R antag cAMP 11.7 and MC4R ag barr -1.0.
CS(=O)(=O)Nc1ccc2c(c1)[C@H]1C[C@H](CC(=O)NCc3ccccc3F)O[C@H](CO)[C@H]1O2 was read as F508del corr -0.9.
Screening Cc1cc(=O)oc2cc(OCC(=O)NCCc3c[nH]c4ccc(F)cc34)ccc12 returned F508del corr 0.8, SMARCA2 activ -1.3, MC4R antag cAMP 3.0 and MC4R ag barr 2.3.
Screening CC(C)NC(=O)Nc1ccc2c(c1)C(=O)N(C)[C@H]1CC[C@H](CC(=O)Nc3ccc(F)cc3)O[C@@H]1CO2 returned F508del corr -0.5.
COC(=O)C[C@H]1CC[C@H]2[C@H](COc3ccc(NC(=O)Nc4ccccc4F)cc3C(=O)N2C)O1 was read as SMARCA2 activ 7.9*.
Screening N/C(Cc1ccc(Cl)cc1Cl)=N\OC(=O)c1ccc(Br)o1 returned F508del corr -1.8, SMARCA2 activ -0.8, MC4R antag cAMP 13.3 and MC4R ag barr 8.3*.
`Nc1c(C(=O)NCc2ccc3c(c2)OCO3)nnn1CC(=O)Nc1ccc(Br)cc1` gave F508del corr -0.4, SMARCA2 activ -0.9, MC4R antag cAMP 21.7 and MC4R ag barr 14.8*.
COc1ccc(NC(=O)N(C)C[C@@H]2Oc3cc(C#CCC(C)C)ccc3S(=O)(=O)N([C@H](C)CO)C[C@@H]2C)cc1 was read as F508del corr 9.2*.
CN(C)C(=O)C[C@@H]1C=C[C@@H](NC(=O)C2CC2)[C@@H](CO)O1 was read as F508del corr 1.4.
Cc1ccc(F)cc1S(=O)(=O)N[C@@H]1CCN(Cc2ccc3[nH]ccc3c2)C1 was read as F508del corr 3.2.
`CCOc1cc(/C=C2/C(=N)N3C=CSC3=NC2=O)ccc1OCCCOc1ccccc1C` gave F508del corr -2.9, SMARCA2 activ -4.9, MC4R antag cAMP 3.3 and MC4R ag barr 9.4*.
Cc1csc(NC(=O)c2ccc(OCC3CCCO3)cc2)n1 (configuration not stated) was read as F508del corr 2.1, SMARCA2 activ 1.1, MC4R antag cAMP 8.8 and MC4R ag barr -1.5.
For C[C@@H]1CN([C@H](C)CO)C(=O)c2c(c3ccccc3n2C)-c2ccccc2CO[C@@H]1CN(C)C(=O)Nc1ccc(F)cc1 the results were F508del corr -0.2.
`COc1cc(NC(=O)c2ccno2)cc(C(=O)Nc2cccc(C(F)(F)F)c2)c1` gave F508del corr 0.6, SMARCA2 activ -0.8, MC4R antag cAMP 4.4 and MC4R ag barr -2.2.
For COc1cccc(-c2cccc(-c3nc(C(=O)NCC(F)(F)F)cc4c3[C@H](CCO)N([S@@](=O)C(C)(C)C)C4)c2)c1 the results were F508del corr 11*.
For CCCCNC(=O)CSc1nc2ccccc2c(=O)n1CC1COc2ccccc2O1 (configuration not stated) the results were SMARCA2 activ -2.7, MC4R antag cAMP 6.3 and MC4R ag barr 9.4*.
O=C(/C=C/c1cccc([N+](=O)[O-])c1)c1ccc([N+](=O)[O-])o1 was read as F508del corr -0.4, SMARCA2 activ 1.0, MC4R antag cAMP 29.8* and MC4R ag barr -3.4.
COCCNC(=O)C[C@H]1CC[C@H]2[C@@H](COc3ccc(NC(=O)c4cnccn4)cc3C(=O)N2C)O1 was read as F508del corr 1.4.
C[C@H](CO)N1C[C@H](C)[C@H](CN(C)Cc2ccc(C(=O)O)cc2)Oc2c(NS(=O)(=O)c3ccc(Cl)cc3)cccc2C1=O was read as F508del corr -1.0.
CC(CCc1ccccc1)NC(=O)COC(=O)c1ccc([N+](=O)[O-])cc1 (configuration not stated) was read as F508del corr -2.4, SMARCA2 activ -0.2, MC4R antag cAMP 7.8 and MC4R ag barr -1.4.
Screening COc1ccc(S(=O)(=O)N(C)C[C@H]2Oc3ccc(NC(=O)CCCN(C)C)cc3C(=O)N([C@@H](C)CO)C[C@H]2C)cc1 returned F508del corr -1.4.
O=C(NCc1ccccc1)N1CCC(c2nc3ccc(Cl)cc3[nH]2)CC1 was read as SMARCA2 activ 1.9.
O=C(Nc1ccc(-c2nc3ccc(NC(=O)c4cccs4)cc3[nH]2)cc1)c1cccs1 was read as SMARCA2 activ 9.1*, MC4R antag cAMP 8.1 and MC4R ag barr 0.4.
`O=C(Cc1ccccc1)N1C[C@H]2[C@@H](c3ccccc31)[C@H](CO)N2C(=O)C1CCCCC1` gave F508del corr 1.8.
For Nc1c(-c2ccc(Cl)cc2)cnc2c(-c3ccccc3)cnn12 the results were F508del corr 0.0, SMARCA2 activ 7.9*, MC4R antag cAMP -7.4 and MC4R ag barr 2.2.
Screening COc1ccc(N(C(=O)c2ccco2)C(C(=O)NC2CCCC2)c2cccs2)c(OC)c1 (configuration not stated) returned F508del corr -1.3, SMARCA2 activ 1.3, MC4R antag cAMP 26.7 and MC4R ag barr 0.1.
CCC(CC)C1C(C#N)=C(N)Oc2n[nH]c(C)c21 (configuration not stated) was read as SMARCA2 activ -1.9, MC4R antag cAMP 2.2 and MC4R ag barr 1.5.
Screening COc1cccc(-c2nc(SCC(=O)Nc3nc(-c4ccccc4)c(C)s3)[nH]c(=O)c2C#N)c1 returned F508del corr 0.2, SMARCA2 activ 1.1, MC4R antag cAMP 9.0 and MC4R ag barr -0.9.
`COc1ccc(S(=O)(=O)Nc2ccc3c(c2)C(=O)N([C@@H](C)CO)C[C@@H](C)[C@H](CN(C)S(=O)(=O)c2ccc(Cl)cc2)O3)cc1` gave F508del corr 2.6.
For CC(C)(C)OC(=O)N1CCC(NC(=O)c2[nH]cnc2C(=O)Nc2ccccc2F)CC1 the results were F508del corr -2.1, SMARCA2 activ -2.9, MC4R antag cAMP 8.0 and MC4R ag barr 8.3*.
Screening O=C(NCC[C@@H]1CC[C@@H](NC(=O)C2CCCCC2)[C@H](CO)O1)c1cnccn1 returned F508del corr -1.0.
